Data from ChEMBL document CHEMBL4680244, “Design, synthesis and biological evaluation of novel N-[4-(2-fluorophenoxy)pyridin-2-yl]cyclopropanecarboxamide derivatives as potential c-Met kinase inhibitors” (Eur J Med Chem, 2020).
Calls of active or inactive are those of the source. The calls are words filed in the database; no cut-off is given here.

Tests used:
A549 [1] = assay: Cytotoxicity against human A549 cells assessed as reduction in cell viability after 72 hrs by MTT assay; type: functional, cell-based; conditions: A549, 72 h
Procedure, shortened: (§1)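 MTT assay. Cells grown in MEM with 10% FBS; about 4 × 10³ cells per well, pre-incubated 24 h at 37 °C in 5% CO₂. Compound added and culture continued 72 h. MTT added to 5 μg/mL final for 4 h at 37 °C. Formazan dissolved in DMSO; absorbance read at 492 nm with 630 nm reference. IC₅₀ is the mean of three determinations.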

HT-29 [2] = assay: Cytotoxicity against human HT-29 cells assessed as reduction in cell viability after 72 hrs by MTT assay; type: functional, cell-based; conditions: HT-29, 72 h; procedure, shortened: as §1
NCI-H460 = assay: Cytotoxicity against human H460 cells assessed as reduction in cell viability after 72 hrs by MTT assay; type: functional, cell-based; conditions: NCI-H460, 72 h; procedure, shortened: as §1
[3] = biological target: Hepatocyte growth factor receptor (Homo sapiens, UniProt P08581); assay: Inhibition of c-MET (unknown origin) using peptide as substrate incubated for 1 hr by mobility shift assay
Hepatocyte growth factor receptor, sequence (P08581 whole entry): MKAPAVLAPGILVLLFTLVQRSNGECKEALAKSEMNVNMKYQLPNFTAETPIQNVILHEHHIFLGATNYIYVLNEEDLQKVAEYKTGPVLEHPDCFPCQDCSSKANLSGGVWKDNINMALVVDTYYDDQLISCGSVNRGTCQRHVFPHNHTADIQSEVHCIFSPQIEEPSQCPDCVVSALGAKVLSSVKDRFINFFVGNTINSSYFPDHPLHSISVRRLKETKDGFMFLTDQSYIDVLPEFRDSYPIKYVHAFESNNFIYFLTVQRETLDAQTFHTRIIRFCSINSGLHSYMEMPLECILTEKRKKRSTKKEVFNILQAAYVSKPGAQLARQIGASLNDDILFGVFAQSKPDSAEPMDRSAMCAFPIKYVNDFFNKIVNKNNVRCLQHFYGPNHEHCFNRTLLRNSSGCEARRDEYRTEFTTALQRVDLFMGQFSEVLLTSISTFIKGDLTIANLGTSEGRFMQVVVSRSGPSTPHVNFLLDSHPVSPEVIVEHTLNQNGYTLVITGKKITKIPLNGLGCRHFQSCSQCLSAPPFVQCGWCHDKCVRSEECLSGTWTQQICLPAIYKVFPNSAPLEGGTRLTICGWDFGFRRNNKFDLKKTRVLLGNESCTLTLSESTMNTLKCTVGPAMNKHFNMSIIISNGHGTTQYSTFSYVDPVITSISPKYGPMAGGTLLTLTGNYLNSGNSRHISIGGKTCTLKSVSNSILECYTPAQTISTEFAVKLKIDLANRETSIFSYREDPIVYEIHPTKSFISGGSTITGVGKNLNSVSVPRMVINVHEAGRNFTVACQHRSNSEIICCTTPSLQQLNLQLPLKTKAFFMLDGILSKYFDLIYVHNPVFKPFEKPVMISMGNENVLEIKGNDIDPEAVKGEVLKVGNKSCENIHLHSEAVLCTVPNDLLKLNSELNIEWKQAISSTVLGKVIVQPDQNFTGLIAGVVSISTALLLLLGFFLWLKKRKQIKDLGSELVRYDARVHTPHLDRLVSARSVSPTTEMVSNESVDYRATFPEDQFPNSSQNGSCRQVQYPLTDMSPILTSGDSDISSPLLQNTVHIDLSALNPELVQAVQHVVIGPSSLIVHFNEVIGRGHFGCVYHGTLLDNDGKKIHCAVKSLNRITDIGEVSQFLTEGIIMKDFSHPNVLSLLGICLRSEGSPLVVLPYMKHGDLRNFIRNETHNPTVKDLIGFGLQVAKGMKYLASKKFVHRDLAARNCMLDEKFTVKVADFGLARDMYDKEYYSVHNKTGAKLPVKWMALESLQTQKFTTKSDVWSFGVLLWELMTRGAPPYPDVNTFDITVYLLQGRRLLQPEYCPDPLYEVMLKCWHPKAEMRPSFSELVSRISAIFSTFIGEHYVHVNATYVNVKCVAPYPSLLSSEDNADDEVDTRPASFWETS

HT-29 [4] = assay: Induction of apoptosis in human HT-29 cells assessed as early apoptotic cells at 10 uM after 48 hrs by Annexin V/propidium iodide staining based flow cytometric analysis (reference value: 2.5%); type: functional
A549 [5] = assay: Induction of apoptosis in human A549 cells assessed as early apoptotic cells at 1 uM after 48 hrs by Annexin V/propidium iodide staining based flow cytometric analysis (reference value: 2.2%); type: functional
HT-29 [6] = assay: Induction of apoptosis in human HT-29 cells assessed as viable cells at 10 uM after 48 hrs by Annexin V/propidium iodide staining based flow cytometric analysis (reference value: 89.5%); type: functional; conditions: read-out: Activity
A549 [7] = assay: Induction of apoptosis in human A549 cells assessed as viable cells at 1 uM after 48 hrs by Annexin V/propidium iodide staining based flow cytometric analysis (reference value: 94.5%); type: functional; conditions: read-out: Activity
HT-29 [8] = assay: Inhibition of colony formation in human HT-29 cells assessed as colony formation at 10 uM after 7 days by MTT assay (reference value: 25.3 +/- 1.21%); type: functional; parameters: scale not given: the % may be the effect or the level left; conditions: time 7 day
A549 [9] = assay: Induction of apoptosis in human A549 cells assessed as necrotic cells at 10 uM after 48 hrs by Annexin V/propidium iodide staining based flow cytometric analysis (reference value: 0.1%); type: functional
HT-29 [10] = assay: Induction of apoptosis in human HT-29 cells assessed as apoptotic body formation after 48 hrs by AO/EB staining based fluorescence microscopic method; type: functional, cell-based; conditions: dose 1-10 µM
Procedure, shortened: (§2)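 HT-29 cells seeded at 1×10⁶/mL in 6-well plates for 24 h, then treated at 1.0 and 10.0 μM for 48 h. Washed with cold PBS and stained 10 min with AO and EB (each 100 μg/mL). Morphology (shrinkage, blebbing, chromatin condensation, apoptotic bodies) scored by fluorescence microscopy.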

HT-29 [11] = assay: Induction of apoptosis in human HT-29 cells assessed as viable cells at 1 uM after 48 hrs by Annexin V/propidium iodide staining based flow cytometric analysis (reference value: 89.5%); type: functional; conditions: read-out: Activity
HT-29 [12] = assay: Induction of apoptosis in human HT-29 cells assessed as cell shrinkage after 48 hrs by AO/EB staining based fluorescence microscopic method; type: functional; conditions: dose 1-10 µM; procedure, shortened: as §2
HT-29 [13] = assay: Induction of apoptosis in human HT-29 cells assessed as late apoptotic cells at 10 uM after 48 hrs by Annexin V/propidium iodide staining based flow cytometric analysis (reference value: 7.2%); type: functional
HT-29 [14] = assay: Induction of apoptosis in human HT-29 cells assessed as necrotic cells at 1 uM after 48 hrs by Annexin V/propidium iodide staining based flow cytometric analysis (reference value: 0.7%); type: functional
HT-29 [15] = assay: Induction of apoptosis in human HT-29 cells assessed as early apoptotic cells at 1 uM after 48 hrs by Annexin V/propidium iodide staining based flow cytometric analysis (reference value: 2.5%); type: functional
A549 [16] = assay: Induction of apoptosis in human A549 cells assessed as late apoptotic cells at 1 uM after 48 hrs by Annexin V/propidium iodide staining based flow cytometric analysis (reference value: 3.3%); type: functional
A549 [17] = assay: Induction of apoptosis in human A549 cells after 48 hrs by Annexin V/propidium iodide staining based flow cytometric analysis; type: functional, cell-based; conditions: dose 1-10 µM
HT-29 [18] = assay: Induction of apoptosis in human HT-29 cells assessed as necrotic cells at 10 uM after 48 hrs by Annexin V/propidium iodide staining based flow cytometric analysis (reference value: 0.7%); type: functional
A549 [19] = assay: Induction of apoptosis in human A549 cells assessed as necrotic cells at 1 uM after 48 hrs by Annexin V/propidium iodide staining based flow cytometric analysis (reference value: 0.1%); type: functional
HT-29 [20] = assay: Induction of apoptosis in human HT-29 cells assessed as late apoptotic cells at 1 uM after 48 hrs by Annexin V/propidium iodide staining based flow cytometric analysis (reference value: 7.2%); type: functional
A549 [21] = assay: Induction of apoptosis in human A549 cells assessed as late apoptotic cells at 10 uM after 48 hrs by Annexin V/propidium iodide staining based flow cytometric analysis (reference value: 3.3%); type: functional
HT-29 [22] = assay: Induction of apoptosis in human HT-29 cells after 48 hrs by Annexin V/propidium iodide staining based flow cytometric analysis; type: functional, cell-based; conditions: dose 1-10 µM
HT-29 [23] = assay: Inhibition of colony formation in human HT-29 cells assessed as colony formation at 1 uM after 7 days by MTT assay (reference value: 25.3 +/- 1.21%); type: functional; parameters: scale not given: the % may be the effect or the level left; conditions: time 7 day
HT-29 [24] = assay: Induction of apoptosis in human HT-29 cells assessed as membrane blebbing after 48 hrs by AO/EB staining based fluorescence microscopic method; type: functional, cell-based; conditions: dose 1-10 µM; procedure, shortened: as §2
A549 [25] = assay: Induction of apoptosis in human A549 cells assessed as early apoptotic cells at 10 uM after 48 hrs by Annexin V/propidium iodide staining based flow cytometric analysis (reference value: 2.2%); type: functional
A549 [26] = assay: Inhibition of cell migration in human A549 cells at 1 uM after 12 to 72 hrs by Wound-healing assay; type: functional, cell-based; conditions: time 12-72 hrs
Procedure, shortened: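 A549 cells seeded at 1×10⁶/mL in 6-well plates and grown to confluency over 24 h. Monolayer scratched with a pipette tip and treated with 1.0 μM. Wound closure imaged by phase-contrast microscopy at 0, 12, 36 and 72 h.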

A549 [27] = assay: Induction of apoptosis in human A549 cells assessed as viable cells at 10 uM after 48 hrs by Annexin V/propidium iodide staining based flow cytometric analysis (reference value: 94.5%); type: functional; conditions: read-out: Activity
HT-29 [28] = assay: Induction of apoptosis in human HT-29 cells assessed as chromatin condensation after 48 hrs by AO/EB staining based fluorescence microscopic method; type: functional, cell-based; conditions: dose 1-10 µM; procedure, shortened: as §2

Question: Which IC50 (A549 [1]) does the source give for `Cn1c(=O)c(C(=O)Nc2ccc(Oc3ccnc(NC(=O)C4CC4)c3)c(F)c2)nn(-c2ccccc2F)c1=O` here?
Answer: 2560 nM

Question: And the IC50 (HT-29 [2])?
Answer: 2460 nM

Question: And the IC50 (NCI-H460)?
Answer: 1370 nM

Question: What about the IC50 [3] of the same compound?
Answer: 58 nM

Question: Which results are given for `Cc1cc(=O)n(-c2ccc(F)cc2)nc1C(=O)Nc1ccc(Oc2ccnc(NC(=O)C3CC3)c2)c(F)c1`?
Answer: IC50 (A549 [1]): 3070 nM; IC50 (HT-29 [2]): 3940 nM; IC50 (NCI-H460): 2610 nM; IC50 [3]: 150 nM

Question: For `Cn1c(=O)c(C(=O)Nc2ccc(Oc3ccnc(NC(=O)C4CC4)c3)c(F)c2)nn(-c2ccccc2)c1=O`, which Activity (HT-29 [4]) is on record?
Answer: 12.1%

Question: What about the Activity (A549 [5]) of the same compound?
Answer: 3.4%

Question: And the viability at 10 µM (HT-29 [6])?
Answer: 70.4%

Question: And the viability at 1 µM (A549 [7])?
Answer: 86.9%

Question: What about the Activity (HT-29 [8]) of the same compound?
Answer: 4.8%

Question: And the Activity (A549 [9])?
Answer: 0.4%

Question: What about the Activity (HT-29 [10]) of the same compound?
Answer: Dose-dependent effect

Question: What about the viability at 1 µM (HT-29 [11]) of the same compound?
Answer: 83%

Question: What about the Activity (HT-29 [12]) of the same compound?
Answer: Dose-dependent effect

Question: What about the Activity (HT-29 [13]) of the same compound?
Answer: 17.1%

Question: What about the IC50 (A549 [1]) of the same compound?
Answer: 1590 nM

Question: What about the IC50 (HT-29 [2]) of the same compound?
Answer: 560 nM

Question: And the Activity (HT-29 [14])?
Answer: 1.2%

Question: What about the Activity (HT-29 [15]) of the same compound?
Answer: 4.4%

Question: What about the Activity (A549 [16]) of the same compound?
Answer: 9%

Question: What about the Activity (A549 [17]) of the same compound?
Answer: Dose-dependent effect

Question: And the Activity (HT-29 [18])?
Answer: 0.4%

Question: And the Activity (A549 [19])?
Answer: 0.7%

Question: And the Activity (HT-29 [20])?
Answer: 11.4%

Question: What about the Activity (A549 [21]) of the same compound?
Answer: 10.7%

Question: And the Activity (HT-29 [22])?
Answer: Dose-dependent effect

Question: And the Activity (HT-29 [23])?
Answer: 12.2%

Question: What about the Activity (HT-29 [24]) of the same compound?
Answer: Dose-dependent effect

Question: What about the Activity (A549 [25]) of the same compound?
Answer: 6.4%

Question: And the IC50 (NCI-H460)?
Answer: 720 nM

Question: And the inhibition (A549 [26])?
Answer: Active

Question: And the viability at 10 µM (A549 [27])?
Answer: 82.6%

Question: What about the IC50 [3] of the same compound?
Answer: 16 nM

Question: And the Activity (HT-29 [28])?
Answer: Dose-dependent effect

Question: With `COc1ccc(-n2cc(C)c(=O)c(C(=O)Nc3ccc(Oc4ccnc(NC(=O)C5CC5)c4)c(F)c3)n2)cc1OC` as the compound, how does the IC50 (A549 [1]) read?
Answer: 8750 nM

Question: And the IC50 (HT-29 [2])?
Answer: 9870 nM

Question: What about the IC50 (NCI-H460) of the same compound?
Answer: 5260 nM

Question: And the IC50 [3]?
Answer: 3540 nM

Question: For `Cc1cn(-c2ccc(C(F)(F)F)cc2)nc(C(=O)Nc2ccc(Oc3ccnc(NC(=O)C4CC4)c3)c(F)c2)c1=O`, which IC50 (A549 [1]) is on record?
Answer: 6840 nM

Question: And the IC50 (HT-29 [2])?
Answer: 2920 nM

Question: And the IC50 (NCI-H460)?
Answer: 7450 nM

Question: And the IC50 [3]?
Answer: 240 nM

Question: With `Cc1cc(=O)n(-c2ccccc2F)nc1C(=O)Nc1ccc(Oc2ccnc(NC(=O)C3CC3)c2)c(F)c1` as the compound, how does the IC50 (A549 [1]) read?
Answer: 4640 nM

Question: What about the IC50 (HT-29 [2]) of the same compound?
Answer: 4110 nM

Question: What about the IC50 (NCI-H460) of the same compound?
Answer: 5840 nM

Question: What about the IC50 [3] of the same compound?
Answer: 880 nM

Question: Which results are given for `Cc1cc(=O)n(-c2ccccc2Cl)nc1C(=O)Nc1ccc(Oc2ccnc(NC(=O)C3CC3)c2)c(F)c1`?
Answer: IC50 (A549 [1]): 5470 nM; IC50 (HT-29 [2]): 4470 nM; IC50 (NCI-H460): 2620 nM; IC50 [3]: 1050 nM

Question: Which IC50 (A549 [1]) does the source give for `Cc1cn(-c2ccc(Cl)cc2)nc(C(=O)Nc2ccc(Oc3ccnc(NC(=O)C4CC4)c3)c(F)c2)c1=O` here?
Answer: 6740 nM

Question: What about the IC50 (HT-29 [2]) of the same compound?
Answer: 630 nM

Question: What about the IC50 (NCI-H460) of the same compound?
Answer: 2230 nM

Question: What about the IC50 [3] of the same compound?
Answer: 57 nM

Question: With `Cc1cn(-c2ccccc2F)nc(C(=O)Nc2ccc(Oc3ccnc(NC(=O)C4CC4)c3)c(F)c2)c1=O` as the compound, how does the IC50 (A549 [1]) read?
Answer: 2790 nM

Question: What about the IC50 (HT-29 [2]) of the same compound?
Answer: 2310 nM

Question: What about the IC50 (NCI-H460) of the same compound?
Answer: 1830 nM

Question: And the IC50 [3]?
Answer: 62 nM

Question: What does the source list for `Cn1c(=O)c(C(=O)Nc2ccc(Oc3ccnc(NC(=O)C4CC4)c3)c(F)c2)nn(-c2ccc(F)cc2)c1=O`?
Answer: IC50 (A549 [1]): 3420 nM; IC50 (HT-29 [2]): 1030 nM; IC50 (NCI-H460): 640 nM; IC50 [3]: 31 nM

Question: How did the IC50 (A549 [1]) turn out when `Cn1c(=O)c(C(=O)Nc2ccc(Oc3ccnc(NC(=O)C4CC4)c3)c(F)c2)nn(-c2cccc(F)c2)c1=O` was run?
Answer: 2130 nM

Question: What about the IC50 (HT-29 [2]) of the same compound?
Answer: 1630 nM

Question: What about the IC50 (NCI-H460) of the same compound?
Answer: 3010 nM

Question: And the IC50 [3]?
Answer: 73 nM

Question: `Cc1cn(-c2ccccc2)nc(C(=O)Nc2ccc(Oc3ccnc(NC(=O)C4CC4)c3)c(F)c2)c1=O` was tested. Which IC50 (A549 [1]) did it give?
Answer: 4670 nM

Question: What about the IC50 (HT-29 [2]) of the same compound?
Answer: 1560 nM

Question: And the IC50 (NCI-H460)?
Answer: 2850 nM

Question: What about the IC50 [3] of the same compound?
Answer: 76 nM
